The source made the active and inactive calls. The rule behind the calls is not given here.
How the values were obtained:
Staphylococcus aureus [1] = test: Bacteriostatic activity against Staphylococcus aureus ATCC 25923 infected in human THP-1 cells at 10 times MIC after 5 hrs; assay type: functional, organism-based
Procedure, shortened: (§1)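 Human THP-1 macrophages were infected with opsonized S. aureus at 4 bacteria per macrophage for 45 min. Non-phagocytized bacteria were removed by washing and a brief incubation in PBS with gentamicin 50 mg/liter. Cells were then incubated up to 24 h with DCX over a wide range of extracellular concentrations. The read-out was Δlog CFU per mg cell protein versus time zero (n = 3), with sigmoidal fitting and Cstatic by interpolation.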

[2] = Half-life in NMRI mouse at 120 mg/kg, sc; assay type: ADME, organism-based; design: dose 120 mg/kg, route subcutaneous; conditions: in vivo
Procedure, shortened: (§2)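 Single subcutaneous DCX doses given to NMRI mice. Blood was collected into EDTA tubes, and plasma drug was assayed by microbiological bioassay with S. lutea ATCC 9391 (detection limit 1.5 mg/liter, linear to 100 mg/liter). Values came from noncompartmental analysis. Terminal half-life was fitted monoexponentially to the last four time points. AUC24 combined the trapezoidal rule over mean points with exact integration of the fitted curve extrapolated to 24 h.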

[3] = fT>MIC in Staphylococcus aureus E19977 infected NMRI mouse at 120 mg/kg administered every 6 hrs; assay type: functional
Procedure, shortened: (§3)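 Calculated percentage of 24 h at steady state that free plasma DCX exceeds the strain MIC (microdilution, pH 7.4). Concentrations were simulated from single subcutaneous dose plasma curves in NMRI mice (S. lutea bioassay), adjusted with a square-root model of concentration-dependent free fraction from ultrafiltration. The regimen was dosed subcutaneously in mice infected intraperitoneally with 10^7.4 CFU, and peritoneal CFU were read after 24 h of therapy.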

Mus musculus [4] = species: Mus musculus; test: Protein binding in NMRI mouse at 400 mg/l by ultrafiltration; assay type: ADME, organism-based; conditions: in vivo
Procedure, shortened: (§4)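 Plasma binding was measured by ultrafiltration. EDTA blood from healthy mice, or from NMRI mice infected intraperitoneally for 6 h with E19977, was spiked with DCX at 10–400 mg/liter, with PBS controls. Samples were held 1 h at 37°C, then centrifuged through 30-kDa filters at 3,000 × g for 8 min at 37°C. Total and filtrate drug were measured by S. lutea bioassay.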

[5] = Ratio of fCmax in NMRI mouse at 120 mg/kg administered every 3 hrs to MIC for Staphylococcus aureus E19977; assay type: functional
Procedure, shortened: (§5)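 Free Cmax/MIC was modelled, not measured. Single-dose subcutaneous plasma curves from NMRI mice were projected to the multiple-dose regimens. Free fraction came from a square-root fit of unbound fraction versus total concentration. Binding was measured by ultrafiltration of mouse plasma spiked with 10–400 mg/liter and held 1 h at 37°C. MIC was for strain E19977.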

Mus musculus [6] = species: Mus musculus; test: Protein binding in NMRI mouse at 90 mg/l by ultrafiltration; assay type: ADME, organism-based; conditions: in vivo; procedure, shortened: as §4
Staphylococcus aureus [7] = test: Bactericidal activity against Staphylococcus aureus E19977 assessed as log reduction in bacterial count at 100 times MIC after 5 hrs by time-kill assay; assay type: functional
Procedure, shortened: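 Broth time-kill: MSSA at 10⁶ CFU/ml exposed to a wide range of dicloxacillin concentrations. CFU counted after 5 and 24 h and expressed as change in log₁₀ CFU/ml from time zero. Multiples refer to the MIC by CLSI microdilution at pH 7.4. n = 3.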

[8] = fT>MIC in Staphylococcus aureus E19977 infected NMRI mouse at 240 mg/kg administered every 6 hrs; assay type: functional; procedure, shortened: as §3
[9] = AUC (24 hrs) in NMRI mouse at 30 mg/kg, sc; assay type: ADME, organism-based; design: time < 24 hr, dose 30 mg/kg, route subcutaneous; conditions: plasma; procedure, shortened: as §2
[10] = fT>MIC in Staphylococcus aureus E19977 infected NMRI mouse at 80 mg/kg administered every 8 hrs; assay type: functional; procedure, shortened: as §3
[11] = Ratio of fAUC (24 hrs) in NMRI mouse at 30 mg/kg administered every 2 hrs to MIC for Staphylococcus aureus E19977; assay type: functional
Procedure, shortened: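 Modeled free AUC over 24 h divided by the MIC, not measured directly. Single subcutaneous DCX doses were given to NMRI mice, and plasma was assayed by S. lutea bioassay. Noncompartmental analysis used trapezoidal mean points plus a fitted monoexponential extrapolated to 24 h. Free fraction came from a square-root fit to plasma ultrafiltration binding (10–400 mg/liter spike, 1 h, 37°C). The MIC was measured by broth microdilution at pH 7.4.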

Staphylococcus aureus [12] = test: Bacteriostatic activity against Staphylococcus aureus E19977 infected in human THP-1 cells at 10 times MIC after 5 hrs; assay type: functional, organism-based; procedure, shortened: as §1
[13] = Ratio of fAUC (24 hrs) in NMRI mouse at 120 mg/kg administered every 6 hrs to MIC for Staphylococcus aureus E19977; assay type: functional
Procedure, shortened: (§6)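 Free-drug AUC24/MIC was modelled for repeated subcutaneous regimens. Single-dose NMRI plasma concentration-time curves were combined with the best-fitting square-root expression for the concentration-dependent free fraction. The result was divided by the E19977 MIC.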

[14] = Ratio of fAUC (24 hrs) in NMRI mouse at 120 mg/kg administered every 24 hrs to MIC for Staphylococcus aureus E19977; assay type: functional; procedure, shortened: as §6
[15] = Ratio of fCmax in NMRI mouse at 300 mg/kg administered every 12 hrs to MIC for Staphylococcus aureus E19977; assay type: functional; procedure, shortened: as §5
Mus musculus [16] = species: Mus musculus; test: Protein binding in NMRI mouse infected with Staphylococcus aureus E19977 at 90 mg/l by ultrafiltration; assay type: ADME, organism-based; conditions: in vivo; procedure, shortened: as §4
[17] = fT>MIC in Staphylococcus aureus E19977 infected NMRI mouse at 300 mg/kg administered every 12 hrs; assay type: functional; procedure, shortened: as §3
[18] = Ratio of fAUC (24 hrs) in NMRI mouse at 160 mg/kg administered every 3 hrs to MIC for Staphylococcus aureus E19977; assay type: functional; procedure, shortened: as §6
[19] = AUC (24 hrs) in NMRI mouse at 1200 mg/kg, sc; assay type: ADME, organism-based; design: time < 24 hr, dose 1200 mg/kg, route subcutaneous; conditions: plasma
[20] = Ratio of fCmax in NMRI mouse at 200 mg/kg administered every 4 hrs to MIC for Staphylococcus aureus E19977; assay type: functional; procedure, shortened: as §5
[21] = Ratio of fAUC (24 hrs) in NMRI mouse at 120 mg/kg administered every 3 hrs to MIC for Staphylococcus aureus E19977; assay type: functional; procedure, shortened: as §6
Staphylococcus aureus [22] = test: Bactericidal activity against Staphylococcus aureus E19977 infected in human THP-1 cells assessed as log change in bacterial count after 24 hrs; assay type: functional; procedure, shortened: as §1
Staphylococcus aureus [23] = test: Bacteriostatic activity against Staphylococcus aureus ATCC 25923 infected in human THP-1 cells after 24 hrs; assay type: functional; procedure, shortened: as §1
Staphylococcus aureus [24] = test: Bacteriostatic activity against Staphylococcus aureus E19977 at MIC between 5 to 24 hrs; assay type: functional, organism-based
Procedure, shortened: (§7)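 Extracellular broth time- and concentration-kill test. The inoculum was ~10⁶ CFU/ml, exposed to a wide range of DCX concentrations, with CFU counted after 5 and 24 h. The read-out was Δlog CFU/ml versus time zero (mean ± SD, n = 3). A sigmoidal fit with slope 1 gave Emax and EC50. Cstatic was read by graphical interpolation as the concentration giving no change from the inoculum.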

[25] = Ratio of fAUC (24 hrs) in NMRI mouse at 340 mg/kg administered every 24 hrs to MIC for Staphylococcus aureus E19977
Staphylococcus aureus [26] = test: Bactericidal activity against Staphylococcus aureus ATCC 25923 assessed as log change in bacterial count after 24 hrs; assay type: functional; procedure, shortened: as §7

- half-life [2]: 22 min
- fT>MIC [3]: 37.78%
- Activity (Mus musculus [4]): 83.7%
- Activity (Mus musculus [6]): 88.7%
- fT>MIC [8]: 65.28%
- AUC at 24 h [9]: 21.4 µg·h/mL
- fT>MIC [10]: 25%
- fAUC/MIC [11]: 39.32 h
- fAUC/MIC [13]: 175.82 h
- fAUC/MIC [14]: 43.95 h
- Activity (Mus musculus [16]): 85.6%
- fT>MIC [17]: 35.28%
- fAUC/MIC [18]: 556.4 h
- AUC at 24 h [19]: 190 µg·h/mL
- fAUC/MIC [21]: 350.73 h
- fAUC/MIC [25]: 259.37 h
Structure (SMILES): Cc1onc(-c2c(Cl)cccc2Cl)c1C(=O)N[C@@H]1C(=O)N2[C@@H]1SC(C)(C)[C@@H]2C(=O)O [DICLOXACILLIN]
- Activity (Staphylococcus aureus [1]): Active
- Ratio [5]: 61.6
- FC (Staphylococcus aureus [7]): <1
- Activity (Staphylococcus aureus [12]): Active
- Ratio [15]: 196.76
- Ratio [20]: 101.92
- Emax (Staphylococcus aureus [22]): -1.01 deltalog10CFU/ml
- Activity (Staphylococcus aureus [23]): 0.11 mg/L
- Activity (Staphylococcus aureus [24]): Active
- Emax (Staphylococcus aureus [26]): -3.19 deltalog10CFU/ml

— ChEMBL document CHEMBL1255483, “Intra- and extracellular activities of dicloxacillin against Staphylococcus aureus in vivo and in vitro” (Antimicrob Agents Chemother, 2010)
